Bioassay records: PubChem, several laboratories
Compounds with a hit are over-represented: about 2.1% of the library has one in this group of screens.
Runt-CBFb FRET = inhibitors of RUNX1 Runt–CBFb binding, primary screen, biochemical, FRET, Cerulean-Runt, Venus-CBFb, uHTS; inhibition, % at 20 µM; AID 1496, 2009; Cerulean-Runt/Venus-CBFb FRET ratio 530/480, 1 h; 0.46% of 220,000 active; Runt-related transcription factor 1 (Homo sapiens) + Core-binding factor subunit beta …;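 active means inhibition over about 50% at 20 µM in the single-dose screen, limit read from the data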;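 further: 0% = DMSO wells and 100% = excess unlabeled CBFb competitor control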
Target sequence (Q01196 whole entry, looked up): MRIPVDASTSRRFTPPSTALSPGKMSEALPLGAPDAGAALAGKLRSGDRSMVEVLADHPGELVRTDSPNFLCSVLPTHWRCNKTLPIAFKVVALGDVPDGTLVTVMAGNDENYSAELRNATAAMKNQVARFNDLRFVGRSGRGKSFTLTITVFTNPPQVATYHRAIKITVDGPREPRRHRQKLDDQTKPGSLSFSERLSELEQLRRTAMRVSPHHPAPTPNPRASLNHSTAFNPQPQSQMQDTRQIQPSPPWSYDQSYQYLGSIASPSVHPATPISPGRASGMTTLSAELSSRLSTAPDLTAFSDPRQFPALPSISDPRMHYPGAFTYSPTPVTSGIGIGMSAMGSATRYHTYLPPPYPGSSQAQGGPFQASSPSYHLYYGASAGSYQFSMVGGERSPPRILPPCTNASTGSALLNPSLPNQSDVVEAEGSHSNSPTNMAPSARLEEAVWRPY
Target sequence (Q13951 whole entry, looked up): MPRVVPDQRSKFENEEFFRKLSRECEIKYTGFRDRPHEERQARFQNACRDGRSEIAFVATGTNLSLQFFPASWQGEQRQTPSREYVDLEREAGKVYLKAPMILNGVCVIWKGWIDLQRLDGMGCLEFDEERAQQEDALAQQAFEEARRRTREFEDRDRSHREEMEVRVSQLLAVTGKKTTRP
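Reagent – Venus-CBFb binding partner, 100 nM · Assay system – Cerulean-tagged RUNX1 Runt domain (FRET donor) fusion protein · Input – 100 nM per protein · Incubation – two 1 h room-temperature incubations shielded from light · Measured by – FRET fluorescence · Medium – Tris buffer pH 7.5 with salts and BSA · Benchmarks – unlabeled CBFb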
Runt-SMMHC FRET = inhibitors of RUNX1 Runt–CBFb-SMMHC binding, primary screen, biochemical, FRET, Cerulean-Runt, Venus-CBFb-SMMHC, uHTS; Runt-related transcription factor 1 (Homo sapiens) + Core-binding factor subunit beta …; Cerulean-Runt/Venus-CBFb-SMMHC FRET ratio 530/480, 1 h; inhibition, % at 20 µM; 0.74% of 220,000 active; AID 1434, 2008;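 active means mean inhibition across duplicate retests at 20 µM reaching about 50%, limit read from the data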;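 further: 0% = DMSO wells and 100% = wells with excess untagged CBFb-SMMHC; inhibitors lower the FRET ratio by blocking Runt binding to CBFb-SMMHC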
Hck-Nef inh = inhibitors of Nef-activated human Hck kinase, primary screen, biochemical, Z-Lyte FRET, 384-well, Hck-YEEI. Tyrosine-protein kinase HCK (Homo sapiens), P08631. inhibition, % at 20 µM. AID 463187, 2010. 0.68% of 220,000 active. Recombinant Hck-YEEI plus Nef, Z-Lyte FRET kinase assay;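 active means Hck-Nef kinase inhibition above about 50%, limit read from the data; inactive means inhibition below that limit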;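 further: 0% = DMSO with Hck plus Nef and 100% = Hck alone without Nef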
TNF death inh = inhibitors of TNF-alpha triggered necroptosis, primary screen, cell-based, Jurkat FADD-/-, single concentration; Jurkat FADD-/- TNF necroptosis rescue, ATP luminescence, 24 h; 0 = TNF only, 100 = no-TNF cells; activation (protection from cell death), % at 10 µM; 0.068% of 220,000 active; AID 463075, 2010;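 active means activation, meaning protection from cell death, of at least 50% relative to plate controls; inactive means activation below 50%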;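 further: necroptosis triggered by 40 ng/mL TNF-alpha added together with compound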
RanGTP-Impb inh = inhibitors of RanGTP-importin-beta interaction, primary screen, biochemical, FRET, CFP-Ran, YFP-importin-beta, homogeneous | AID 2216, 2009 | inhibition, % (concentration not given with the values) | cell-free CFP-Ran/YFP-importin-beta FRET ratio | Ran GTPase (GTP-bound) - importin-beta complex | 1.1% of 300,000 active;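 active means more than half of the replicate wells show a fall in the fluorescence ratio signal beyond about 16%, limit read from the data, passing the limit was not always enough; inconclusive means exactly half of the replicate wells pass the set limit; inactive means fewer than half of replicates pass the limit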;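 further: 0% = DMSO wells and 100% = Ran loaded with GDP instead of GTP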
zVAD death inh = inhibitors of zVAD-triggered necroptosis, primary screen, L929 cells | L929 zVAD necroptosis rescue, ATP luminescence, 24 h; with zVAD 60 µM | viability rescue, % at 10 µM | 0.38% of 220,000 active;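 active means activation, scaled between plate controls, above about 75%, limit read from the data; inactive means activation under that limit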;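 further: 0% = zVAD with DMSO and 100% = DMSO alone without zVAD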
The depositor's hits bear a star; ? = inconclusive; . = no result given.

SMILES	Runt-CBFb FRET	Runt-SMMHC FRET	Hck-Nef inh	TNF death inh	RanGTP-Impb inh	zVAD death inh
O=C(O)CN1C(=O)/C(=C\c2cn(-c3ccccc3)nc2-c2ccccc2)SC1=S	.	.	.	.	3.0	.
CC(C)c1ccc(NC(=O)c2cc(S(=O)(=O)N3CCCCC3)c[nH]2)cc1	.	.	.	.	-1.1	.
CC(/C=C1\SC(=S)N(CC(=O)O)C1=O)=C\c1ccccc1	-2.6	-8.2	11.7	3.9	-1.0	2.0
CN=C(NC1CCCCC1)c1ccc(Cl)cc1	-1.9	0.8	-7.4	1.6	1.2	.
Cc1ccc(CNC(=O)c2cc3c(=O)n4ccccc4nc3n(CC3CCCO3)c2=N)cc1 (stereo unspecified)	18.4	62.6*	38.5	-0.2	-9.7	-1.8
CC1CCCC(C)N1C(=O)COC(=O)CCC1CCCC1 (stereo unspecified)	.	.	.	.	-0.5	.
CC(=O)c1c(N2CCN(c3ccc(F)cc3)CC2)nc(=S)n(Cc2ccccc2)c1C	0.5	0.8	3.0	-2.8	12.1	-0.8
CCc1ccccc1NC(=O)/C(C#N)=C\c1ccc(Sc2ccccc2)o1	-5.7	-28.0	1.9	-3.7	16.2*	0.4
COc1ccc(C(=O)NCc2ccon2)cc1OC1CCN(C(C)C)CC1	.	.	.	.	3.3	.
O=C(CSCc1ccccc1)NNc1c(F)c(F)cc(F)c1F	.	.	.	.	1.0	.
Cc1cc(NCc2ccccn2)n2c(nc3ccccc32)c1C#N	.	.	33.2	-1.5	96.5*	-0.5
CC1CCN(c2nc3ccccc3nc2C(C#N)C(=O)NC2CCCCC2)CC1 (stereo unspecified)	28.2	14.4	.	.	49.7*	.
Cc1ccc[n+](CC(=O)Nc2ccc([N+](=O)[O-])cc2Cl)c1	0.3	9.2	1.4	-1.9	176.1*	-0.2
CC(=O)Nc1ccc(OCC(O)CN2CCN(c3ccc(F)cc3)CC2)cc1 (stereo unspecified)	.	.	.	.	1.3	.
Cc1cc(C)c(C)c(S(=O)(=O)N2CCC(C(=O)Nc3ccncc3)CC2)c1C	.	.	.	.	0.9	.
Cc1cc2nc(=O)c(/C=C3\C=Nc4ccccc43)c(N)n2o1	-4.7	-45.2	-1.9	1.5	46.8*	1.0
CCC(=O)Nc1cc(SCCO)cc([N+](=O)[O-])c1	-1.4	-0.2	0.3	-1.8	-1.1	-0.5
N=c1c(C(=O)NC2CCCCC2)cc2c(=O)n3ccccc3nc2n1CC1CCCO1 (stereo unspecified)	.	.	.	.	171.5*	.
Nc1nc(-c2ccccc2)c(C(=O)Nc2ccccc2)s1	1.0	-4.3	17.0	-2.0	-0.4	3.8
CCOc1ccc2nc(NCCNC(=O)C(C)C)c(C)cc2c1	22.6	-0.1	-2.1	-1.4	-1.7	0.5
CC1CCC2C(=O)N(c3ccc(Cc4ccncc4)cc3)C(=O)C2C1 (stereo unspecified)	0.6	0.8	3.9	-1.0	?	-0.1
COc1ccc(/C=N/Nc2cc(N3CCCC3)nc(N3CCCC3)n2)cc1	1.4	-3.2	16.1	2.1	60.2*	8.5
COc1ccc(/C=N/Nc2cc(C)nc3ccc(OC)cc23)c(OC)c1	.	.	.	.	20.1*	.
CC(C)Sc1nc(-c2cccs2)nc2c1c(=O)n(C)c(=O)n2C	0.1	-3.7	53.2*	-0.1	.	1.1
CCCCCn1c(=NC(=O)c2ccco2)c(C(=O)OCC)cc2c(=O)n3ccccc3nc21	10.8	42.1	31.4	-20.7	136.9*	-0.6
SMILES	Runt-CBFb FRET	Runt-SMMHC FRET	Hck-Nef inh	TNF death inh	RanGTP-Impb inh	zVAD death inh
Oc1ccc(N=C/C=C/c2cccc(Br)c2)cc1-c1nc2ccccc2s1	23.4	28.8	14.3	2.4	37.8*	28.6
O=S(=O)(CC(CN1CCOCC1)N1CCOCC1)c1ccccc1 (stereo unspecified)	-1.0	-1.6	-5.3	0.8	0.2	0.4
CN(CCCNC(=O)CSc1cc(=O)n(C)c2ccc(Cl)cc12)Cc1ccccc1	-0.4	0.0	19.2	-1.6	-1.6	-1.4
Cc1ccc(/C=N/Nc2ccnc3cc(Cl)ccc23)c(C)c1	-19.0	-20.7	7.9	-15.9	-4.6	11.6
COc1ccc(N2CCN(c3ncnc4c3[nH]c3ccccc34)CC2)cc1	-1.7	-2.3	0.6	-4.2	19.1*	0.7
COc1ccc(CCn2c(=N)c(C(=O)NC3CCCC3)cc3c(=O)n4ccccc4nc32)cc1	.	.	.	.	-2.4	.
Cc1ccc2nc3c(cc(C(N)=S)c(=N)n3CCCOC(C)C)c(=O)n2c1	11.1	41.0	12.8	-14.9	187.6*	-0.7
Cc1ccc(CC(=O)Nc2ncc([N+](=O)[O-])s2)cc1	2.0	-3.1	11.9	77.4*	3.1	1.6
CC1CN(c2nc3ccccn3c(=O)c2/C=C(\C#N)C(N)=O)CC(C)O1 (stereo unspecified)	93.8*	7.9	8.1	1.0	-1.4	-0.8
CCCn1c(=O)n(C)c(=O)c2c(SCC(=O)NCC(c3ccccc3)N(C)C)nc(CC(C)C)nc21 (stereo unspecified)	.	.	.	.	4.6	.
CCCCOc1ccc(N2CC(C(=O)NCc3ccco3)CC2=O)cc1 (stereo unspecified)	.	.	.	.	-2.2	.
CCC1CCCCN1C(=O)CCNS(=O)(=O)c1ccc2c(c1)oc(=O)n2C (stereo unspecified)	.	.	.	.	1.9	.
Cc1csc2c(=O)sc(NC(=O)c3ccco3)nc12	34.3	59.0*	13.3	-3.0	1.4	-0.3
COC(=O)c1cc(NC(=O)CSC2=NCCS2)cc(C(=O)OC)c1	0.1	-6.3	-3.8	2.4	-0.1	10.6
Cc1ccc(S(=O)(=O)N2CCC(C(=O)Nc3ccc(S(=O)(=O)N4CCCC4)cc3)CC2)cc1C	.	.	.	.	2.2	.
COC(C(=O)Nc1cc([N+](=O)[O-])ccc1C)c1ccccc1 (stereo unspecified)	0.8	0.5	-6.9	4.5	-1.0	-0.2
Cn1c(=O)c2nc3ccccc3nc2n(C)c1=O	31.2	62.6*	20.1	-0.7	6.5	13.9
O=C(NC(=S)N1CCCCC1c1cccnc1)c1ccc(Br)cc1 (stereo unspecified)	.	.	.	.	32.5*	.
COC(=O)C1=C(C)N=C2SC(C#N)=C(N)N2C1c1ccc(OC)cc1 (stereo unspecified)	-5.7	-19.2	-0.2	-2.8	21.1*	0.0
CNC(=O)/C(C#N)=C/c1c(N2CCN(c3ccccc3)CC2)nc2c(C)cccn2c1=O	.	.	.	.	19.0*	.
CC(C)C(C(=O)O)N1C(=O)/C(=C/c2cccn2C)SC1=S (stereo unspecified)	-43.5	-68.1	2.6	2.8	.	0.8
CC(=O)c1c(N2CCN(Cc3ccccc3)CC2)nc(=S)n(Cc2ccccc2)c1C	74.7*	82.4*	1.4	1.0	68.3*	-0.3
